Reference: ChEMBL document CHEMBL2311328, “Molecular docking and synthesis of novel quinazoline analogues as inhibitors of transcription factors NF-κB activation and their anti-cancer activities” (2013)
Calls of active or inactive are those of the source. The rule behind the calls is not given here.

Key:
HepG2 [1] = experiment: Cytotoxicity against human HepG2 cells assessed as cellular growth at 50 uM incubated for 1 hr prior to TNF alpha stimulation measured after 48 hrs by SRB assay; type: functional
In short: (§1)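 HepG2 cells in DMEM with 10% FBS and penicillin/streptomycin were allowed to adhere 24 h, and a T0 plate was fixed. Compound was given for 1 h at 37 °C, with or without 20 ng/ml TNFα, then 48 h more. Cells were stained with 0.4% SRB for 30 min at RT, washed in 1% acetic acid, and solubilized in 10 mM Tris. OD read at 515 nm; one-way ANOVA.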

HepG2 [2] = experiment: Inhibition of TNFalpha-induced NFkappaB (unknown origin)-dependent transcriptional activity expressed in human HepG2 cells at 1 uM incubated for 1 hr prior to TNFalpha induction measured after 6 hrs by dual-luciferase reporter gene assay; type: cell-based
In short: (§2)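 HepG2 cells in DMEM with 10% FBS were lipofectamine-transfected with 10 ng/well pGL4.32 NF-κB-Luc plus Renilla control. Compound in DMSO was given in fresh medium for 1 h at 37 °C, then TNFα (final 20 ng/ml) for 6 h. Cells were lysed in passive lysis buffer. Firefly light units were normalized to Renilla; one-way ANOVA.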

HepG2 [3] = experiment: Cytotoxicity against human HepG2 cells assessed as cellular growth at 50 uM after 48 hrs by SRB assay in absence of TNFalpha; type: functional; in short: as §1
T47D = experiment: Cytotoxicity against human T47D cells after 48 hrs by SRB assay; type: functional
In short: (§3)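 Screened by the NCI Developmental Therapeutics Program in dose-response format. GI50 was determined by the sulforhodamine B protocol.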

OVCAR-3 = experiment: Cytotoxicity against human OVCAR3 cells after 48 hrs by SRB assay; type: functional; details: OVCAR-3, 48 h; in short: as §3
CAKI-1 = experiment: Cytotoxicity against human Caki1 cells after 48 hrs by SRB assay; type: functional; details: CAKI-1, 48 h; in short: as §3
SW-620 = experiment: Cytotoxicity against human SW620 cells after 48 hrs by SRB assay; type: functional; details: SW-620, 48 h; in short: as §3
MDA-MB-231 = experiment: Cytotoxicity against human MDA-MB-231 cells after 48 hrs by SRB assay; type: functional; details: MDA-MB-231, 48 h; in short: as §3
M14 = experiment: Cytotoxicity against human M14 cells after 48 hrs by SRB assay; type: functional; details: M14, 48 h; in short: as §3
LOX IMVI = experiment: Cytotoxicity against human LOXIMVI cells after 48 hrs by SRB assay; type: functional; in short: as §3
SF-268 = experiment: Cytotoxicity against human SF268 cells after 48 hrs by SRB assay; type: functional; details: SF-268, 48 h; in short: as §3
HepG2 [4] = experiment: Inhibition of TNFalpha-induced NFkappaB (unknown origin)-dependent transcriptional activity expressed in human HepG2 cells at 0.1 to 10 uM incubated for 1 hr prior to TNFalpha induction measured after 6 hrs by dual-luciferase reporter gene assay; type: cell-based; in short: as §2
MCF7 = experiment: Cytotoxicity against human MCF7 cells after 48 hrs by SRB assay; type: functional; details: MCF7, 48 h; in short: as §3
SNB-19 = experiment: Cytotoxicity against human SNB19 cells after 48 hrs by SRB assay; type: functional; details: SNB-19, 48 h; in short: as §3
RXF 393 = experiment: Cytotoxicity against human RXF393 cells after 48 hrs by SRB assay; type: functional; details: RXF 393, 48 h; in short: as §3
SNB-75 = experiment: Cytotoxicity against human SNB75 cells after 48 hrs by SRB assay; type: functional; details: SNB-75, 48 h; in short: as §3
HCC 2998 = experiment: Cytotoxicity against human HCC2998 cells after 48 hrs by SRB assay; type: functional; details: HCC 2998, 48 h; in short: as §3
SK-MEL-28 = experiment: Cytotoxicity against human SK-MEL-28 cells after 48 hrs by SRB assay; type: functional; details: SK-MEL-28, 48 h; in short: as §3
A498 = experiment: Cytotoxicity against human A498 cells after 48 hrs by SRB assay; type: functional; details: A498, 48 h; in short: as §3
HCT-116 = experiment: Cytotoxicity against human HCT116 cells after 48 hrs by SRB assay; type: functional; details: HCT-116, 48 h; in short: as §3
HCT-15 = experiment: Cytotoxicity against human HCT15 cells after 48 hrs by SRB assay; type: functional; details: HCT-15, 48 h; in short: as §3
UACC-62 = experiment: Cytotoxicity against human UACC62 cells after 48 hrs by SRB assay; type: functional; details: UACC-62, 48 h; in short: as §3
OVCAR-4 = experiment: Cytotoxicity against human OVCAR4 cells after 48 hrs by SRB assay; type: functional; details: OVCAR-4, 48 h; in short: as §3
EKVX = experiment: Induction of apoptosis in TNFalpha-stimulated human EKVX cells at 1 uM incubated for 1 hr prior to TNFalpha stimulation measured after 18 hrs by TUNEL assay; type: functional, cell-based
In short: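 EKVX cells in RPMI 1640 with 10% FBS were grown on glass coverslips. Compound was given for 1 h at 37 °C, then 20 ng/ml TNFα for 18 h. Cells were fixed in 3.7% paraformaldehyde, treated with proteinase K for 30 min, then TUNEL-labelled with streptavidin-fluorescein plus DAPI. Scored by fluorescence microscopy.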

UACC-257 = experiment: Cytotoxicity against human UACC257 cells after 48 hrs by SRB assay; type: functional; details: UACC-257, 48 h; in short: as §3
PC-3 = experiment: Cytotoxicity against human PC3 cells after 48 hrs by SRB assay; type: functional; details: PC-3, 48 h; in short: as §3
MDA-MB-435 = experiment: Cytotoxicity against human MDA-MB-435 cells after 48 hrs by SRB assay; type: functional; details: MDA-MB-435, 48 h; in short: as §3
DU-145 = experiment: Cytotoxicity against human DU145 cells after 48 hrs by SRB assay; type: functional; details: DU-145, 48 h; in short: as §3
TK-10 = experiment: Cytotoxicity against human TK10 cells after 48 hrs by SRB assay; type: functional; details: TK-10, 48 h; in short: as §3
[5] = Cytotoxicity against human NCI-ADR-RES cells after 48 hrs by SRB assay; type: functional; in short: as §3
SF-539 = experiment: Cytotoxicity against human SF539 cells after 48 hrs by SRB assay; type: functional; details: SF-539, 48 h; in short: as §3
[6] = Cytotoxicity against human SKOC3 cells after 48 hrs by SRB assay; type: functional; details: SKOC3, 48 h; in short: as §3
BT-549 = experiment: Cytotoxicity against human BT549 cells after 48 hrs by SRB assay; type: functional; details: BT-549, 48 h; in short: as §3
SK-MEL-2 = experiment: Cytotoxicity against human SK-MEL-2 cells after 48 hrs by SRB assay; type: functional; details: SK-MEL-2, 48 h; in short: as §3
Malme-3M = experiment: Cytotoxicity against human MALME-3M cells after 48 hrs by SRB assay; type: functional; in short: as §3
Hs-578T = experiment: Cytotoxicity against human Hs578T cells after 48 hrs by SRB assay; type: functional; in short: as §3
OVCAR-8 = experiment: Cytotoxicity against human OVCAR8 cells after 48 hrs by SRB assay; type: functional; details: OVCAR-8, 48 h; in short: as §3
786-0 = experiment: Cytotoxicity against human 786-0 cells after 48 hrs by SRB assay; type: functional; details: 786-0, 48 h; in short: as §3
SF-295 = experiment: Cytotoxicity against human SF295 cells after 48 hrs by SRB assay; type: functional; details: SF-295, 48 h; in short: as §3
U-251 = experiment: Cytotoxicity against human U251 cells after 48 hrs by SRB assay; type: functional; details: U-251, 48 h; in short: as §3
KM12 = experiment: Cytotoxicity against human KM12 cells after 48 hrs by SRB assay; type: functional; details: KM12, 48 h; in short: as §3
SN12C = experiment: Cytotoxicity against human SN12C cells after 48 hrs by SRB assay; type: functional; in short: as §3
UO-31 = experiment: Cytotoxicity against human UO31 cells after 48 hrs by SRB assay; type: functional; details: UO-31, 48 h; in short: as §3
IGROV-1 = experiment: Cytotoxicity against human IGROV1 cells after 48 hrs by SRB assay; type: functional; details: IGROV-1, 48 h; in short: as §3
COLO 205 = experiment: Cytotoxicity against human COLO205 cells after 48 hrs by SRB assay; type: functional; details: COLO 205, 48 h; in short: as §3

SMILES: c1ccc(CN2CCN(c3ncnc4ccccc34)CC2)cc1
- Activity (HepG2 [1]): -17.6%
- inhibition (HepG2 [2]): Active
- Activity (HepG2 [3]): -16.7%

SMILES: Oc1ccc(Br)cc1CN1CCN(c2ncnc3ccccc23)CC1
- Activity (HepG2 [1]): -29.9%
- inhibition (HepG2 [2]): Active
- Activity (HepG2 [3]): -22%

SMILES: c1ccc2c(NCCc3ccc4c(c3)OCO4)ncnc2c1
- Activity (HepG2 [1]): -28.1%
- inhibition (HepG2 [2]): Active
- Activity (HepG2 [3]): -20.1%

SMILES: Oc1ccccc1CN1CCN(c2nc(-c3ccccc3)nc3ccccc23)CC1
- Activity (HepG2 [1]): 13%
- inhibition (HepG2 [2]): Active
- Activity (HepG2 [3]): 14.6%

SMILES: c1ccc(-c2nc(NCCc3c[nH]c4ccccc34)c3ccccc3n2)cc1
- GI50 (T47D): 2400 nM
- GI50 (OVCAR-3): 2900 nM
- GI50 (CAKI-1): 3100 nM
- GI50 (SW-620): 3000 nM
- GI50 (MDA-MB-231): 3100 nM
- GI50 (M14): 2600 nM
- GI50 (LOX IMVI): 2200 nM
- GI50 (SF-268): 4600 nM
- inhibition (HepG2 [4]): Active
- GI50 (MCF7): 4200 nM
- GI50 (SNB-19): 5100 nM
- GI50 (RXF 393): 1900 nM
- GI50 (SNB-75): 5900 nM
- GI50 (HCC 2998): 2100 nM
- GI50 (SK-MEL-28): 6200 nM
- GI50 (A498): 2000 nM
- GI50 (HCT-116): 2800 nM
- GI50 (HCT-15): 2500 nM
- GI50 (UACC-62): 2000 nM
- Activity (HepG2 [1]): -46.7%
- GI50 (OVCAR-4): 3600 nM
- Activity (EKVX): Active
- GI50 (UACC-257): 3200 nM
- GI50 (PC-3): 2400 nM
- GI50 (MDA-MB-435): 2300 nM
- GI50 (DU-145): 4700 nM
- GI50 (TK-10): 2800 nM
- GI50 [5]: 2600 nM
- GI50 (SF-539): 2000 nM
- GI50 [6]: 3700 nM
- GI50 (BT-549): 4400 nM
- GI50 (SK-MEL-2): 3000 nM
- GI50 (Malme-3M): 2800 nM
- GI50 (Hs-578T): 3400 nM
- GI50 (OVCAR-8): 2200 nM
- GI50 (786-0): 2500 nM
- GI50 (SF-295): 2000 nM
- GI50 (U-251): 3200 nM
- GI50 (KM12): 2800 nM
- GI50 (SN12C): 3900 nM
- inhibition (HepG2 [2]): Active
- Activity (HepG2 [3]): -35.3%
- GI50 (UO-31): 3000 nM
- GI50 (IGROV-1): 3200 nM
- GI50 (COLO 205): 2200 nM

SMILES: Oc1ccc(CN2CCN(c3nc(-c4ccccc4)nc4ccccc34)CC2)cc1
- Activity (HepG2 [1]): -49.1%
- inhibition (HepG2 [2]): Active
- Activity (HepG2 [3]): -37.6%
